Screening results: PubChem BioAssay, several laboratories
JNK3 inh: JNK3 kinase activity inhibitors, primary screen, biochemical, human, purified enzyme; HTS; inhibition, % at 8 µM; 60,000 tested, 0.61% active; AID 746, 2007; in the data active = inhibition above about 17%;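 also: 0% = DMSO and 100% = reference inhibitor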
Target sequence (P53779 whole entry, looked up): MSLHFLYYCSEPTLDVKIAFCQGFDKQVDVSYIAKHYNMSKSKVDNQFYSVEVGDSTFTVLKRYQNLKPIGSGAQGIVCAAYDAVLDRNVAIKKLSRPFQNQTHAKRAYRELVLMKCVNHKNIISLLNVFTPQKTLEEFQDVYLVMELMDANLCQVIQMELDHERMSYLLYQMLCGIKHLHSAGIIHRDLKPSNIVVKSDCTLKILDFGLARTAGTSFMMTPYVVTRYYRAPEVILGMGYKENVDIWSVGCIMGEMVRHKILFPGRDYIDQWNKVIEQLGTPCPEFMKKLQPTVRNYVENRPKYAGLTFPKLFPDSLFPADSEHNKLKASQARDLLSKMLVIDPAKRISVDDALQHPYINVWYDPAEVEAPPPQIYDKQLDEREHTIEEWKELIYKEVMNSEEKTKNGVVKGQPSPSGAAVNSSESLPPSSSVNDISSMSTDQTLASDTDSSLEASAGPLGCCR
BAP1 inh: inhibitors of BAP1 deubiquitinase, primary screen, biochemical, Ub-AMC fluorescence, kinetic. Ubiquitin carboxyl-terminal hydrolase BAP1 (Homo sapiens), Q92560. recombinant BAP1, Ub-AMC hydrolysis fluorescence kinetic; stronger effect = lower value. activity remaining (% of control), % at 20 µM. 72,000 tested, 0.48% active;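 active = activity remaining at or below 50% of control, provided the compound also passes the data quality filters; inactive = the rest, including low values that fail the filters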;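 also: 100% = DMSO wells rate and 0% = substrate alone blank rate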
E coli RNAP: E. coli RNAP inhibitors, biochemical. DNA-directed RNA polymerase subunit beta (Escherichia coli (strain K12)), P0A8V2. E. coli RNA polymerase, fluorescence transcription assay. inhibition, %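 (tested at 10 µM)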. 62,000 tested, 0.2% active. AID 559, 2006; in the data active = inhibition above about 20%;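 also: 0% = enzyme without compound and 100% = no enzyme blank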
RORa activator: activators of orphan receptor RORA, primary screen, cell-based, luminescence. CHO-K1 Gal4-RORA LBD luciferase reporter; percent increase over mock-subtracted basal signal. activation, % at 10 µM. 65,000 tested, 1.5% active. AID 560, 2006;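 active = activation above the mean of all tested compounds plus 3 SD, cut at about 49% in these data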;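 also: 0% = DMSO-treated RORA cells and 100% = added signal equal to DMSO minus mock-transfected cells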
SF-1 act: activators of human SF-1, primary screen, cell-based, CHO-K1, Gal4-SF-1 LBD, luciferase luminescence | activation, % at 10 µM | AID 522, 2006 | CHO-K1 Gal4-SF-1 LBD luciferase reporter; % increase over DMSO SF-1-specific signal | 65,000 tested, 1.9% active;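 active = activation above the mean activation of all tested compounds plus 3 SD, cut at about 50% in these data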
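Assay system: CHO-K1 cells co-transfected with Gal4 DBD–human SF-1 LBD, 5xGal4 luciferase reporter; doses: 10 µM only; incubation: 20 h compound exposure at 37 °C after 1 h cell settling; signal: luciferase light emission; evaluation: percent activation versus DMSO; repeats: one test per compound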
The depositor's hits bear a star. Most compounds without a hit are left out; they make up all but 3.2% or so of the library.

What do the screens show for `CCN1CCCC1CNC(=O)c1c(O)c2c([nH]c1=O)CCCC2` (stereo not drawn)?
JNK3 inh: 5; BAP1 inh: 106; E coli RNAP: 7; RORa activator: 2; SF-1 act: -1

Results for CC(C(=O)NC1=NCCS1)(C(F)(F)F)C(F)(F)F ?
JNK3 inh: -8; BAP1 inh: 71; E coli RNAP: 6; RORa activator: -7; SF-1 act: -9

What do the screens show for `Cc1cc(C)nc(NS(=O)(=O)c2ccc(Br)cc2)n1`?
JNK3 inh: 0; BAP1 inh: 114; E coli RNAP: 2; RORa activator: 2; SF-1 act: -13

Results for O=C(Nc1ccc(Cl)cn1)c1cccc(F)c1 ?
JNK3 inh: 8; BAP1 inh: 96; E coli RNAP: 4; RORa activator: 105*; SF-1 act: 95*

How did CCOc1ccc2cc(C(=O)Nc3ccccc3)c(=O)oc2c1 do in these assays?
BAP1 inh: 87

How did O=C(OCc1cc(=O)n2cc(Br)ccc2n1)C1COc2ccccc2O1 (stereo not drawn) do in these assays?
JNK3 inh: 8; BAP1 inh: 112; E coli RNAP: 4; RORa activator: -6; SF-1 act: -5

What do the screens show for `COc1ccc(-c2cc3nc4c(c(=O)n3[nH]2)CCC4)cc1`?
JNK3 inh: 5; BAP1 inh: 87; E coli RNAP: 10; RORa activator: 54*; SF-1 act: 63*

What do the screens show for `Oc1[nH]c2ccccc2c1C=Nc1ccc2c(c1)OCO2`?
JNK3 inh: 36*; BAP1 inh: 64; E coli RNAP: 9; RORa activator: 84*; SF-1 act: 62*

What do the screens show for `CCc1cc2c(=O)c(-c3cscn3)coc2cc1O`?
JNK3 inh: -1; BAP1 inh: 100; E coli RNAP: 1; RORa activator: 2; SF-1 act: 31

Results for COCC(=O)Nc1nc2n(n1)C(c1ccccc1Cl)CC(c1ccc(OC)cc1)N2 (stereo not drawn) ?
JNK3 inh: 2; BAP1 inh: 104; E coli RNAP: 1; RORa activator: -12; SF-1 act: 2

How did CC(C)c1cc(C(=O)NC2CCCCC2)no1 do in these assays?
JNK3 inh: 1; BAP1 inh: 103; E coli RNAP: 5; RORa activator: 11; SF-1 act: 54*

What do the screens show for `O=S(=O)(Cc1ccc(Cl)cc1)N1CCN(Cc2ccccc2)CC1`?
JNK3 inh: 3; E coli RNAP: 4; RORa activator: -6; SF-1 act: -4

Results for CNC(=O)c1c(N)sc2c1CCCCC2 ?
JNK3 inh: -1; BAP1 inh: 81; E coli RNAP: 6; RORa activator: 3; SF-1 act: 3

What do the screens show for `COc1ccc2c(c1)c1ncn(Cc3ccco3)c(=O)c1n2C`?
JNK3 inh: 19*; E coli RNAP: 1; RORa activator: 0; SF-1 act: 10

What do the screens show for `COc1cc(OC)cc(-c2nc3cc(C)ccc3o2)c1`?
JNK3 inh: 5; BAP1 inh: 133; E coli RNAP: 4; RORa activator: 57*; SF-1 act: 72*

How did Nc1nc(CSc2ccccn2)nc(Nc2ccccc2)n1 do in these assays?
BAP1 inh: 86; E coli RNAP: -1; RORa activator: 24; SF-1 act: 58*

Results for Cc1ccccc1Cn1c(=O)n(CCCC(=O)NCc2ccco2)c(=O)c2ccccc21 ?
JNK3 inh: 2; BAP1 inh: 94; E coli RNAP: 6; RORa activator: -1; SF-1 act: 25

Results for COc1ccc(S(=O)(=O)N2CCN(c3ccccn3)CC2)cc1OC ?
JNK3 inh: -2; BAP1 inh: 71; E coli RNAP: 9; RORa activator: -16; SF-1 act: 7

How did CC(C)(C)C1CCc2onc(C(=O)Nc3cccnc3)c2C1 (stereo not drawn) do in these assays?
JNK3 inh: 3; BAP1 inh: 111; E coli RNAP: 9; RORa activator: 8; SF-1 act: -15

How did CC(=O)/C(C#N)=C1\NC(=O)C(Cc2ccccc2Cl)S1 (stereo not drawn) do in these assays?
JNK3 inh: -2; BAP1 inh: 134; E coli RNAP: 32*; RORa activator: -38; SF-1 act: -30

How did C=CCn1c(=N)c(C(=O)OCC)cc2c(=O)n3cc(C)ccc3nc21 do in these assays?
JNK3 inh: 2; E coli RNAP: 1; RORa activator: -16; SF-1 act: 0

Results for O=C(Nc1cnc2ccccc2c1)c1cccc(-n2cnnn2)c1 ?
JNK3 inh: 4; BAP1 inh: 98; RORa activator: 37; SF-1 act: 56*

What do the screens show for `O=C(c1ccc(S(=O)(=O)Nc2ccccc2)cc1)N1CCOCC1`?
JNK3 inh: 2; BAP1 inh: 117; E coli RNAP: 4; RORa activator: 11; SF-1 act: -4

What do the screens show for `N=C1C(c2nc3ccccc3s2)=C(O)CN1Cc1ccco1`?
JNK3 inh: 9; BAP1 inh: 120; E coli RNAP: 12; RORa activator: 36; SF-1 act: 52*

What do the screens show for `O=C(Nc1ccccc1)OCc1ccccn1`?
JNK3 inh: 3; BAP1 inh: 100; E coli RNAP: 8; RORa activator: 60*; SF-1 act: 28

What do the screens show for `COCc1cc(C)nc2sc(C(=O)Nc3nccs3)c(N)c12`?
JNK3 inh: -4; BAP1 inh: 85; E coli RNAP: 8; RORa activator: 31; SF-1 act: 92*

Results for O=C(c1ccccc1)c1ccc(N2CCCC2)cc1 ?
E coli RNAP: 8; RORa activator: 30; SF-1 act: 77*

Results for O=C(CSc1nnc(Cc2cc(=O)[nH]c(=O)[nH]2)n1-c1ccc(Cl)cc1)NCC1CCCO1 (stereo not drawn) ?
JNK3 inh: -1; BAP1 inh: 108; E coli RNAP: 7; RORa activator: 3; SF-1 act: 10

What do the screens show for `CCC1CCCCN1C(=O)c1cc(-c2ccc(Cl)c(Cl)c2)on1` (stereo not drawn)?
JNK3 inh: 0; BAP1 inh: 83; E coli RNAP: 5; RORa activator: 54*; SF-1 act: 40

Results for COc1cc(/C=C/C(=O)CC(=O)/C=C/c2ccc(O)c(OC)c2)ccc1O ?
JNK3 inh: 0; BAP1 inh: 76; E coli RNAP: 8; RORa activator: -18; SF-1 act: -19

Results for CCCc1cc(=O)n2c(nc3ccccc32)[nH]1 ?
JNK3 inh: 28*; BAP1 inh: 91; E coli RNAP: 4; RORa activator: 33; SF-1 act: 38

Results for Nc1nc(Nc2cccc(F)c2)nc2ccccc12 ?
E coli RNAP: 10; RORa activator: 47; SF-1 act: 67*
